Series [1] has as its target T1, Histone-lysine N-methyltransferase EHMT2 (Homo sapiens) (UniProt Q96KQ7).
T1 sequence (whole entry): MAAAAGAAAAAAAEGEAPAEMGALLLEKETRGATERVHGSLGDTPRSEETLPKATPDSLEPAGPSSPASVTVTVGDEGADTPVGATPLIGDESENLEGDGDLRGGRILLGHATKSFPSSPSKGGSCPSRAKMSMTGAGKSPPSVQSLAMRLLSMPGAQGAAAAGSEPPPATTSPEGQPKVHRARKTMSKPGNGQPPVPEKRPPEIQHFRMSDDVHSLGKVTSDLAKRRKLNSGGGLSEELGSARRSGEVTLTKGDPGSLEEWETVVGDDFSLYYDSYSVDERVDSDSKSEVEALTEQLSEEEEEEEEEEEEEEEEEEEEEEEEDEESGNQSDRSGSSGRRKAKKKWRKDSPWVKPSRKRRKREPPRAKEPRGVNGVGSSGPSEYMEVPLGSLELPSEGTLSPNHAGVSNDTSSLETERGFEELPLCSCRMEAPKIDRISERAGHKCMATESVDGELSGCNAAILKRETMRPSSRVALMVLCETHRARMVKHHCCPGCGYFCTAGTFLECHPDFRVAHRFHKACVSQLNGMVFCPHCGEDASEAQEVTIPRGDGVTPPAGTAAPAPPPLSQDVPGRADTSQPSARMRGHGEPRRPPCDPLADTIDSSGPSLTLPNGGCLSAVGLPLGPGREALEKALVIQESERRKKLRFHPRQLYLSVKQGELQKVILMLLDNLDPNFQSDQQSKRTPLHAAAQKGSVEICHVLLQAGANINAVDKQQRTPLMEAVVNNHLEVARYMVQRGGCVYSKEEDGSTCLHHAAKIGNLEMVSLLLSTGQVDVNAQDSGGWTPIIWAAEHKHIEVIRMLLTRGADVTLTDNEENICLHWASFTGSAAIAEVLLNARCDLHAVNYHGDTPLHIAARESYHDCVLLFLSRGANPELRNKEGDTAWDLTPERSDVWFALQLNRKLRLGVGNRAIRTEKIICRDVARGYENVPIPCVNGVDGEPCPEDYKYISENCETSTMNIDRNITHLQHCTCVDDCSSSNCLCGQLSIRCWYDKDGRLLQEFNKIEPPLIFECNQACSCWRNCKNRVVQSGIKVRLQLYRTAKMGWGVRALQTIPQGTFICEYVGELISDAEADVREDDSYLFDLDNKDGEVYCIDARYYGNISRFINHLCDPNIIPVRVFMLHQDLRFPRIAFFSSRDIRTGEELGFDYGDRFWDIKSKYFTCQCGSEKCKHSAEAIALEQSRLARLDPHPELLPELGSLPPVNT
Kind of series: Inhibition of G9a in human PC-3 cells assessed as effect on H3k4me3 levels at 0.3 to 3 uM after 72 hrs by Western blot analysis. The class given is cell-based. The settings on record: dose 0.3-3 µM. Summed up: (§1)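 PC-3 prostate cells incubated with DMSO, 0.3 or 3 μM compound for 72 h. Lysates probed by western blot with antibodies to H3K9me2, H3K4me2, H3K4me3, H3K9me3, H4K20me1, H4K20me3, H3K36me2 and H3K27me3.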

Series [2] concerns the target T1, Histone-lysine N-methyltransferase EHMT2 (Homo sapiens). In words: Inhibition of G9a in human PC-3 cells assessed as effect on H3k9me3 levels at 0.3 to 3 uM after 72 hrs by Western blot analysis. Format: cell-based. To be noted: dose 0.3-3 µM. Summed up:
as §1
For orientation: A western blot detects proteins with antibodies after separation by electrophoresis.

Series [3] deals with HT-1080. In words: Antiproliferative activity against human HT-1080 cells upto 10 uM after 5 days by Cell-Titer-Glo assay. To be noted: time 5.0 day. Format: functional, cell-based. Summed up:
(§2)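 ATCC tumor lines were grown in their recommended media with 10% FBS and STR-authenticated. Cells were exposed to compound for the stated number of days. Viable cells were read by CellTiter-Glo endpoint. Inhibition was the ratio of treated to untreated wells, with cell-free wells set as 100% inhibition. The EC50 was taken from the dose response.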

The test system of series [4] is MV4-11. In words: Antiproliferative activity against human MV4-11 cells after 14 days by Cell-titer Glo assay. The class given is functional, cell-based. To be noted: time 14.0 day. Summed up:
(§3)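 Leukemia cells (MV4;11 or HL-60) in medium with 10% FBS were treated with a dose range of compound for 14 days. Proliferation was read by CellTiter-Glo endpoint, with inhibition set against untreated controls and cell-free wells as 100% inhibition. Viability was also measured in parallel by trypan blue exclusion.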

A further series has as its system HL-60. Kind of series: Antiproliferative activity against human HL-60 cells after 14 days by Cell-titer Glo assay. Format: functional, cell-based. The settings on record: time 14.0 day. The method, boiled down:
as §3

The test system of series [5] is MV4-11. In words: Antitumor activity against human MV4-11 cells xenografted in SCID/beige mouse assessed as tumor growth inhibition at 30 mg/kg/day via osmotic-mini pump for 14 days. Format: functional. To be noted: MV4-11, 336 h, time 14 day. Summed up:
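MV4;11 cells mixed with 50% Matrigel, 5 x 10^6 cells injected subcutaneously in flank of 6–8 week old female SCID-beige mice. At ~200 mm3, mice allocated by tumor volume (n = 10/group). Dosed by osmotic mini-pump in 98% PEG-400/2% Tween-80 for 14 days. Calipers read 2 times weekly, V = (L x W2)/2. %TGI computed from control versus treated mean tumor volumes.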
A general note: Xenograft models place foreign cells or tissue in a host animal.

Series [6] is described as follows: Drug level in SCID/beige mouse tumor xenografted with human MV4-11 cells at 30 mg/kg/day via osmotic-mini pump. The class given is ADME, organism-based, Neoplasm. To be noted: in vivo. The method, boiled down: (§4)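 Tumor-bearing SCID-beige female mice (6–8 wk) with subcutaneous flank MV4;11 xenografts (5 x 10^6 cells in 50% Matrigel, grown to ~200 mm3). Compound given by osmotic mini-pump at 30 mg/kg/day in 98% PEG-400/2% Tween-80. Separate PK/PD arm sacrificed after 2, 7 and 14 days of treatment; plasma and tissues collected and analyzed for drug levels.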

Series [7] in a line: Drug level in SCID/beige mouse muscle xenografted with human MV4-11 cells at 30 mg/kg/day via osmotic-mini pump. Format: ADME, organism-based, Muscle tissue. The settings on record: in vivo. Summed up: as §4
A short description of series [8]: Drug level in SCID/beige mouse brain xenografted with human MV4-11 cells at 30 mg/kg/day via osmotic-mini pump. Format: ADME, organism-based. To be noted: in vivo. The method, boiled down: as §4
Series [9] deals with T1, Histone-lysine N-methyltransferase EHMT2 (Homo sapiens). In words: Inhibition of G9a in human HL-60 cells assessed as increase in cell differentiation marker CD11b for 14 days by flow cytometry. The settings on record: time 14.0 day. (In general: A flow cytometer gives signals particle by particle.)
Another series deals with MCF7. Kind of series: Antiproliferative activity against human MCF7 cells assessed as inhibition of colony formation at 10 uM after 14 days by crystal violet staining based clonogenic assay. The class given is functional, cell-based. To be noted: time 14.0 day. Summed up: (§5)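 Clonogenic assay: 500 live cells per well were seeded into six-well plates in drug-free medium. Compound diluted in culture medium was added 24 h later. Cells were cultured at 37°C, then fixed and stained with 0.2% crystal violet. Colonies were counted on an automated colony counter.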

The next series concerns MDA-MB-231. In words: Antiproliferative activity against human MDA-MB-231 cells assessed as inhibition of colony formation at 10 uM after 14 days by crystal violet staining based clonogenic assay. Format: functional, cell-based. The settings on record: time 14.0 day. Summed up:
as §5

Series [10] concerns HT-1080. In words: Antiproliferative activity against human HT-1080 cells after 5 days by Cell-Titer-Glo assay. Format: functional, cell-based. The settings on record: HT-1080, 120 h. The method, boiled down:
as §2

Molecules are shown by their SMILES. pEC50: −log10 of the molar value. Active and inactive are the calls of the source. The calls are words filed in the database; no cut-off is given here.

The source of these data is ChEMBL document CHEMBL5674869, “The Histone Methyltransferase Inhibitor A-366 Uncovers a Role for G9a/GLP in the Epigenetics of Leukemia” (PLoS One, 2015).

As a reminder, the inhibition in vivo is the change of the read-out against control, counted positive when it falls. Turning to `COc1cc2c(cc1OCCCN1CCCC1)N=C(N)C21CCC1`, the inhibition entry in series [1] and in series [2] was “inactive” in each case. The outcome in the series on HT-1080 [3] was inactive. Also, the result in the series on MV4-11 [4] and in the series on HL-60 was Active. Besides, the inhibition in vivo at 30 mg/kg/day with MV4-11 [5] was found to be 45%. In addition, the Drug uptake result in series [6], in series [7] and in series [8] was “Active” throughout. Further, in [9], the inhibition entry was “Active”.

As usually defined, the pEC50 is −log10 of the EC50, conventionally taken in molar units. Read a low pEC50 as a large EC50. In the case of `COc1cc2c(NC3CCN(C(C)C)CC3)nc(C3CCCCC3)nc2cc1OCCCN1CCCC1`, the outcome with MCF7 and in the series on MDA-MB-231 was Active. Besides, in the series on HT-1080 [10], the pEC50 was 6.30.
